The results in this text go back to the EternaBench riboswitch data.

The apparent Kd is the concentration giving half-maximal binding under the conditions of the assay.

This series has as its system MS2 coat protein. Put plainly: apparent Kd, MS2 coat protein; higher = weaker binding; RNA-MaP array; FMN 200 µM where present. In outline:
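On Illumina sequencing-chip clusters, designs were transcribed by stalled E. coli RNA polymerase and titrated with SNAP-549-labelled MS2 coat protein (0.7 or 1.5 nM, doubling to 3 µM), without and then with constant ligand, in 100 mM Tris-HCl pH 7.5, 80 mM KCl, 4 mM MgCl2, BSA, DTT, yeast tRNA and Tween-20. Apparent Kd is the median of filtered per-cluster curve fits to green signal normalised to red-channel RNA signal and control-cluster median Fmax.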

The mark [1] stands for this setting: designed as: OFF switch for flavin mononucleotide, no ligand.
[2] abbreviates: ligand present: flavin mononucleotide, designed as: OFF switch for flavin mononucleotide.
[3] abbreviates: designed as: ON switch for flavin mononucleotide, no ligand.
Where [4] appears, read: ligand present: flavin mononucleotide, designed as: ON switch for flavin mononucleotide.

As to “ACUAAGCGAGGAUAUACUAACAAACCUCAAACAUACAUCAAACAUGAGGAUCACCCAUGUAGAAGGCGCAAACU”, the “apparent Kd” value by setting is: under setting [1], 27.3 nM; under setting [2], 37.6 nM.
Turning to “CAUAGGCGAGGAUAUACAUGAGGAUCACCCAUGUAAGGAAACCUGGCAGACUCAGAAUGUAGAAGGCGCACUGA”, the “apparent Kd” value runs as follows: under setting [1], 21.6 nM; under setting [2], 41 nM.
On to “UCGUAUAAGGGCAUUACACAUGAGGAUCACCCAUGUACGUUAGAGGAUAUGCAUUCCAGUUGAACGUAGAAGGCUAGAGAAGGG”, for which the “apparent Kd” value by setting is: under setting [1], 132 nM; under setting [2], 129 nM.
For “CGCUACAGCCAGAAGGACAUGAGGAUCACCCAUGUAGGAUAUGGGAGACACAGUCCCGUGUAGAGAAACUACGCUACUGUAGCG”, the “apparent Kd” value by setting is: under setting [3], 679 nM; under setting [4], 464 nM.
As to “CAGGACAGAGGAUAUACAUAGAUACAGAUUCAUGUAGAACUACAUGAGGAUCACCCAUGUAGAAGGCUGACCUG”, the “apparent Kd” value reads like this: under setting [1], 28.5 nM; under setting [2], 221 nM.
On the same counts, the results for “GGAUAGGACAGAGGAUAUACGUGCUAGAGAUACUAGCAAAAUUUCCUCACAUGAGGAUCACCCAUGUAGAAGGCUGUCCCAUCG” are 15.3 nM and 327 nM.
As to “AAUAAAUAGGAGGAUAUCGUAUCGGAAACGAUACGAGAAGGUCUAACAUGAGGAUCACCCAUGUUCCUCAAUAA”, the “apparent Kd” value reads like this: under setting [1], 33.1 nM; under setting [2], 95.8 nM.
On the same counts, the results for “GGCUAGUCAGGAUAUACGAACAUGUCAAAAGACGUGAAGGGACAUGAGGAUCACCCAUGUAGAAGGGACUAGCU” are 24.8 nM and 165 nM.
Take “GGGUGGCGUACAGGAUAUGUGGUACAUGAGGAUCACCCAUGUGCAUAUGAUGUUCGUGUGUCAUCAUAGAAGGGUACGUCGCUA”: the “apparent Kd” value turned out to be 91.2 nM under setting [3] and 59.2 nM under setting [4].
For “CAUGUCCUCACAGGAUAUGCAAUGUAUUUCAUUGCAGAAGGGUGAACACAUGAGGAUCACCCAUGUGGACAUGAUAUAUUUAAG”, the “apparent Kd” value under setting [3] amounted to 529 nM and the “apparent Kd” value under setting [4] stood at 63.4 nM.
With “GCUGACGAUGUAGGAUAUCUCGACGAUAAGUCGAGAGAAGGACAUGAGGAUCACCCAUGUAAAACUCCGUCAGCGAGGAAACUC”, the “apparent Kd” value reads like this: under setting [1], 16.3 nM; under setting [2], 17.8 nM.
Take “GACAUGAGGAUCACCCAUGUCCAUGCAAGAGUAGUUGAGACCAGAAGGACCGUGCGGAAUGCAGGGUAGGAUAUGGAGCCCUCA”: the “apparent Kd” value by setting is: under setting [3], 36.8 nM; under setting [4], 9.38 nM.
“CUGCUUCCCAGUUUGGUUAUUUAUACAGAAGGCCAUUCACAUGAGGAUCACCCAUGUCAAGUAAUGGAGGAUAUGUUAUUGUCG”: the “apparent Kd” value turned out to be 6.64 nM under setting [3] and 4.65 nM under setting [4].
As for “AAUAAACUCACAGGAUAUAGCAUAGGUCGCGUGAACUUACAGACGACUAUGCUAGAAGGGUGACCACAUGAGGAUCACCCAUGU”, the “apparent Kd” value is, setting by setting: under setting [3], 880 nM; under setting [4], 186 nM.
With “ACACAUGAGGAUCACCCAUGUAGCUGGCGUCUGCGCCAGCCACAGGAUAUACGGCUACACAAGCCGUAGAAGGGUGAUAAACAC”, the “apparent Kd” value runs as follows: under setting [3], 62.9 nM; under setting [4], 27.2 nM.
Regarding “CAUAGUAAUUAGGAUAUCUGCCGGCUGAACCGAGGAGAAGGGAUUACAUGAGGAUCACCCAUGUGGUCCUAAGA”, the “apparent Kd” value turned out to be 17 nM under setting [1] and 18.7 nM under setting [2].
On to “GCUGUCGCUUGAGGAUAUGGUCAGCUUUGCUGACCAGAAGGCAUGUCAAUAGACAUGAGGAUCACCCAUGUAGUAAGGGCGGCU”, for which the “apparent Kd” value reads like this: under setting [3], 339 nM; under setting [4], 122 nM.
Regarding “GCGGUUACGGUUGGCACUUAGCGAGAGGAUAUGGUAAGCUGGACAUGAGGAUCACCCAUGUACUAUCAGAAGGCUCGAGCACGC”, the “apparent Kd” value runs as follows: under setting [3], 7.94 nM; under setting [4], 9.15 nM.
On to “CUGGUUGUCGUAGGAUAUGUAGGAUAUUCCUACAUGAGGAUCACCCAUGUUCGCAUGGAAGAAAGACAGAAGGACGAUGACCAU”, for which the “apparent Kd” value came out at 1190 nM under setting [3] and 52.2 nM under setting [4].
Take “AAGUGUGGAUGAGGAUAUCAGCUGUAACUGACGUCGACAUGAGGAUCACCCAUGUUGCUAAAGGGUGAGAAGGCAUUUGCGCAA”: the “apparent Kd” value runs as follows: under setting [3], 481 nM; under setting [4], 53.8 nM.
In the case of “UGUACUAUAAGGUUAAUUGUAUAUUGAGAAGGCAUUCACAUGAGGAUCACCCAUGUAACAUGGGAUGAGGAUAUCAAUUUGUAC”, the “apparent Kd” value runs as follows: under setting [3], 197 nM; under setting [4], 33.4 nM.
Consider “UAAAUUAACAAGAAGGCUAACAUGAGGAUCACCCAUGUUGUACAUGGAUAUAGAGGAUAUUGCUAAUAAUUUUUUAUCAUAAUU”, for which the “apparent Kd” value was found to be 20.8 nM under setting [1] and 17.6 nM under setting [2].
Turning to “GGUACCAACACAGGAUAUGCUAUCCUUUGGGUAGCAGAAGGGUGAAACAUGAGGAUCACCCAUGUGGUGCCAGGGCGUGAGCCC”, the “apparent Kd” value runs as follows: under setting [3], 1460 nM; under setting [4], 96.2 nM.
Consider “ACAUGAGGAUCACCCAUGUAUUACAUGGUUAAGUUUAUUAACAGAAGGCGAAAAUACCACUUUUUCGAGGAUAUGUUUUCUAUA”, for which the “apparent Kd” value is, setting by setting: under setting [1], 47.4 nM; under setting [2], 61.6 nM.
On to “UGAACUAUGUAGAAGGCCCAUAUCUAUAUUUAGGGAGGAUAUACAUGAGGAUCACCCAUGUAUAGAGCGGGUGGACCCGUCACU”, for which the “apparent Kd” value runs as follows: under setting [1], 39 nM; under setting [2], 72.1 nM.
As to “GAAUAUUCGUUGUACAUGAGGAUCACCCAUGUGUCUUUACAUGAGGAUAUGGAUUCUAAUUGGAUCCAGAAGGCAUGAAUAUUC”, the “apparent Kd” value under setting [3] turned out to be 154 nM and the “apparent Kd” value under setting [4] was found to be 53.1 nM.
“UAUAUAUAGUAAGGAUAUGUAUUAAUUGUAUAAACAGAAGGUACUGACAUGAGGAUCACCCAUGUUUUAGUGUGGGCAUGUAGA”: the “apparent Kd” value was 91.3 nM under setting [1] and 149 nM under setting [2].
Regarding “CAACCGUUGCAGAAGGUUAAAUAUAUCAACUUAUGGACAACAUGAGGAUCACCCAUGUUUUUGUUGAAGGAUAUGCAAGGGUUG”, the “apparent Kd” value came out at 5.89 nM under setting [1] and 5.71 nM under setting [2].
On to “CUAUGAGCGAUAGGAUAUACUGAGAUUGAAUGGGUAGAAGGAUCGAUCGUGUAGAAGACAUGAGGAUCACCCAUGUUACGGGCC”, for which the “apparent Kd” value is, setting by setting: under setting [3], 73.9 nM; under setting [4], 93.5 nM.
Turning to “ACAGAAGCACCCGGAACCGGACAAUGAGAAGGCCACGCACAUGAGGAUCACCCAUGUAAAGCUAUGGAGGAUAUCAUGAUGGAU”, the “apparent Kd” value came out at 40.3 nM under setting [3] and 5.64 nM under setting [4].
Take “AUCAUUCGUGUAGGAUAUGCGUGGCGAAGCUAUGCAGAAGGACAUGAGGAUCACCCAUGUCUUUCUCGAGCUGUAGCUCGAGGA”: the “apparent Kd” value is 21.3 nM under setting [1] and 92.2 nM under setting [2].
Turning to “UUAUUUUGUCAAGGAUAUGUAUUAUUGAUUUGAAAACAUGAGGAUCACCCAUGUAUAUGGUGGGAACAGAAGGUGAAUAAGUAA”, the “apparent Kd” value was 248 nM under setting [1] and 235 nM under setting [2].
The corresponding values for “CGCUAAUAGAACGAUUUGUGAAGACAUGAGGAUCACCCAUGUAGAAGGACAACGGAAUAAACGUUGUAGGAUAUACACUUAGCG” are 18.1 nM and 24.4 nM.
Take “GGGUACAUCGGAGGAUAUCAUGUAAAUACAUGAGGAUCACCCAUGUCGAUGGCGACAUCGGAGAUUGAGAAGGCCGAUGUACCG”: the “apparent Kd” value by setting is: under setting [3], 448 nM; under setting [4], 12.3 nM.
For “AUAUAUAUAUCAGGAUAUGGACAGGCCUGUUCGUAUUAAGACAGUAACAUGAGGAUCACCCAUGUCCAGAAGGGAUAUAUAUAU”, the “apparent Kd” value is 83.9 nM under setting [1] and 50 nM under setting [2].
The corresponding values for “UAAGACUAGCAUUGGUAUCUCCACAUGAGGAUCACCCAUGUUUAGGAUAUGAGCAGCAAAGCUGCUUAGAAGGAGACGCUAGUC” are 7.26 nM and 7.21 nM.
On the same counts, the results for “AUGCUUAUCGAAGGAUAUGGUUACAUGAGGAUCACCCAUGUUAUGCUUGGUUACUUGUUUAGUUUCCAGAAGGUCGAUUAGUUA” are 46.9 nM and 174 nM.
“ACAUGAGGAUCACCCAUGUGAAACCAAUGGCUGACUUUGAGCUAGGAUAUUUGUGCAUAUCAAACAAAGAAGGAGCAUUACUGG”: the “apparent Kd” value runs as follows: under setting [1], 41.1 nM; under setting [2], 37.9 nM.
For “AAGAAGACAGGAUAUACAUGAAAGAAAGAAAAGAAAAGAAAACAUGAGGAUCACCCAUGUAGAAGGGUCAAGAA”, the “apparent Kd” value under setting [1] is 46.5 nM and the “apparent Kd” value under setting [2] came out at 59.2 nM.
Regarding “AGCGUGUAAGGAUAUACGUCGGAUAGCGAAUGCUGUCCCUAGUAGAAGGUACAUGAGGAUCACCCAUGUGUCCA”, the “apparent Kd” value is, setting by setting: under setting [1], 23.3 nM; under setting [2], 70.1 nM.
For the sequence “UUGGCGACGUAGAAGGGUGACAUGAGGAUCACCCAUGUGCCGAUAUGUCUCGAGAUAUGUCGGCCACAGGAUAUACGUGCCAUC”, the “apparent Kd” value under setting [3] came to 61.7 nM and the “apparent Kd” value under setting [4] is 38.5 nM.
Take “GUAGUGUAGUGAGGAUAUACGAGAUCGAUAGAUCGGCGAUCCAUAUAUACAUGAGGAUCACCCAUGUAGAAGGCACUUCACUAC”: the “apparent Kd” value is, setting by setting: under setting [1], 7.5 nM; under setting [2], 91.5 nM.
For “GAAACCUCAGGUUAAGGUUGACGACAUGAGGAUCACCCAUGUAGAAGGACCAAGGCGACCGUACGGUAGGAUAUACACGGGAGG”, the “apparent Kd” value runs as follows: under setting [1], 10.8 nM; under setting [2], 24.9 nM.
“UAUAUAUAGUAAGGAUAUGUAAAUAUUUUAUAAACAGAAGGUACUGACAUGAGGAUCACCCAUGUUUUAGUGUGGGCAUGUAGA”: the “apparent Kd” value reads like this: under setting [1], 79.2 nM; under setting [2], 139 nM.
With “GGACGUCACAUGAACAUGAGGAUCACCCAUGUAAAUUCUCAUGAGGAUAUGGAACCUAAUUGGUUCCAGAAGGCAUGGACGUCC”, the “apparent Kd” value amounted to 1270 nM under setting [3] and 381 nM under setting [4].
Turning to “UAUGUGUCAGGAUAUGGAUUAGUUCGGGAUUCGGAACUGGUUCAGAAGGGACAUGAGGAUCACCCAUGUUUUUC”, the “apparent Kd” value turned out to be 33.1 nM under setting [1] and 169 nM under setting [2].
Consider “UUGAGGCACCAGAAGGACAUGAGGAUCACCCAUGUAGGAUAUGGGCAAGCCGACGUGCGCAGAUUGCUUAGUUGGGUAUCUUCU”, for which the “apparent Kd” value is, setting by setting: under setting [3], 43.2 nM; under setting [4], 10.4 nM.
